These results are taken from ChEMBL document CHEMBL4308856, “Novel 5-(quinuclidin-3-ylmethyl)-1,2,4-oxadiazoles to investigate the activation of the α7 nicotinic acetylcholine receptor subtype: Synthesis and electrophysiological evaluation” (Eur J Med Chem, 2018).

Common to all, as to format: cell-based
Test [1] has as its target T1, Neuronal acetylcholine receptor subunit alpha-7 (Homo sapiens, UniProt P36544). Nature of the test: Silent agonist activity at human alpha7 nAChR expressed in Xenopus laevis oocytes assessed as increase in net charge at 3 uM at -60 mV holding potential treated for 12 secs followed by compound washout for 181 secs in presence of type 2 PAM PNU-120596 by whole cell two electrode voltage-clamp assay relative to ACh. The method, boiled down: (§1)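 α7 (human) expressed in Xenopus oocytes, voltage-clamped at −60 mV, Ringer's pH 7.2 with atropine at 2 mL/min. Compound (3, 10 or 30 μM) was co-applied with PNU-120596 for 12 s, then washed out for 181 s. Net charge was expressed relative to the mean of two preceding 60 μM ACh control responses in the same oocyte. Mean ± SEM, at least four oocytes.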
In general terms: Two-electrode voltage clamp holds a large cell at a set potential and records current.

Test [2] addresses T1, Neuronal acetylcholine receptor subunit alpha-7. Nature of the test: Partial agonist activity at human alpha7 nAChR expressed in Xenopus laevis oocytes assessed as increase in peak current amplitude at 30 uM at -60 mV holding potential treated for 12 secs followed by compound washout for 181 secs by whole cell two electrode voltage-clamp assay relative to ACh. In outline:
(§2)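 Human α7 nAChR expressed in Xenopus laevis oocytes, two-electrode voltage clamp at −60 mV with 3 M KCl electrodes. Ringer's with atropine, pH 7.2, perfused at 2 mL/min. Compound was applied at 30 μM for 12 s with a 181 s washout. Peak current and net charge were each normalized to the mean of two prior 60 μM ACh controls in the same oocyte; the peak/net-charge ratio was taken. Mean ± SEM, at least four oocytes.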

Test [3] has the same target. Nature of the test: Ratio of Silent agonist activity at human alpha7 nAChR expressed in Xenopus laevis oocytes assessed as increase in net charge in presence of type 2 PAM PNU-120596 relative to ACh to partial agonist activity at human alpha7 nAChR expressed in Xenopus laevis oocytes assessed as increase in net charge relative to ACh. In outline:
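PNU effectiveness: net-charge response of human α7 nAChR (Xenopus oocytes, −60 mV clamp) to compound co-applied with 10 μM PNU-120596, divided by the response to compound alone. Both responses were normalized to 60 μM ACh controls, with 12 s applications and 181 s washout.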

Test [4] shares this target. Nature of the test: Partial agonist activity at human alpha7 nAChR expressed in Xenopus laevis oocytes assessed as increase in net charge at 30 uM at -60 mV holding potential treated for 12 secs followed by compound washout for 181 secs by whole cell two electrode voltage-clamp assay relative to ACh. In outline: as §2
Test [5] has the same target. Nature of the test: Ratio of partial agonist activity at human alpha7 nAChR expressed in Xenopus laevis oocytes assessed as increase in peak current amplitude relative to ACh to partial agonist activity at human alpha7 nAChR expressed in Xenopus laevis oocytes assessed as increase in net charge relative to ACh. In outline: as §2
Test [6] shares this target. Nature of the test: Silent agonist activity at human alpha7 nAChR expressed in Xenopus laevis oocytes assessed as increase in net charge at 30 uM at -60 mV holding potential treated for 12 secs followed by compound washout for 181 secs in presence of type 2 PAM PNU-120596 by whole cell two electrode voltage-clamp assay relative to ACh. In outline: as §1
Test [7] has the same target. Nature of the test: Silent agonist activity at human alpha7 nAChR expressed in Xenopus laevis oocytes assessed as increase in net charge at 10 uM at -60 mV holding potential treated for 12 secs followed by compound washout for 181 secs in presence of type 2 PAM PNU-120596 by whole cell two electrode voltage-clamp assay relative to ACh. The method, boiled down: as §1

Test [8] shares this target. Nature of the test: Partial agonist activity at human alpha7 nAChR expressed in Xenopus laevis oocytes at -60 mV holding potential treated for 12 secs followed by compound washout for 181 secs by whole cell two electrode voltage-clamp assay relative to ACh.
The target is the same in test [9]. Nature of the test: Silent agonist activity at human alpha7 nAChR expressed in Xenopus laevis oocytes assessed as increase in net charge at 3 to 10 uM at -60 mV holding potential treated for 12 secs followed by compound washout for 181 secs in presence of type 2 PAM PNU-120596 by whole cell two electrode voltage-clamp assay relative to ACh. The method, boiled down: as §1

Each structure is given as a SMILES string. pEC50: −log10 of the molar value. The source made the active and inactive calls. No cut-off for these calls is given here.

T1 sequence (P36544 whole entry): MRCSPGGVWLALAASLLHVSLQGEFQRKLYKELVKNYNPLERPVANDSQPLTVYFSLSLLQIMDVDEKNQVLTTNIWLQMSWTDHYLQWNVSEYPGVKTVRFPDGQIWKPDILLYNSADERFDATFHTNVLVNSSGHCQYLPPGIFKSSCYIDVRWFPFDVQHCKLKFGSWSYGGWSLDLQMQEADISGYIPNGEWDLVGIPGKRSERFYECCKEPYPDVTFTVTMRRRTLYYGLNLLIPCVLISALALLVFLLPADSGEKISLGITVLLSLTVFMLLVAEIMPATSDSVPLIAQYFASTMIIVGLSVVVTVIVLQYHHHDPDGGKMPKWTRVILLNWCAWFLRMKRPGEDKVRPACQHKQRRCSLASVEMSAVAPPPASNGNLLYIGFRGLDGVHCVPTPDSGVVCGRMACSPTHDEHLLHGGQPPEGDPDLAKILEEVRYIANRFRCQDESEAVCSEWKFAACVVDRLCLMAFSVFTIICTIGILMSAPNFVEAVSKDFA

In the case of `Cc1noc(CC2CN3CCC2CC3)n1` (stereo unspecified), the result in [1] and in [7] was inactive. For the same molecule, the fold change (FC) was determined as 0.026 in [2], 0.042 in test [4] and 5.1 in test [6]. The Ratio in [3] came out at 121; in [5] it was 0.62.

Take `c1cncc(-c2noc(CC3CN4CCC3CC4)n2)c1` (stereo unspecified): the fold change (FC) in [2] was determined as 0.867; in test [4], 0.483; in test [6] it was 13.7. For the same molecule, the values for the Ratio in [3] and in test [5] were 28 and 1.8, respectively.

Consider `C[N+]12CCC(CC1)C(Cc1nc(-c3cccc(F)c3)no1)C2` (stereo unspecified), for which the fold change (FC) in test [2] was determined as 0.067; in test [4], 0.063; in test [6], 0.3. The Ratio in [3] amounted to 5; in test [5] it was 1.06.

Regarding `COc1cccc(-c2noc(CC3CN4CCC3CC4)n2)c1` (stereo unspecified), the fold change (FC) in test [2] is 1.42; in test [4], 0.511; in test [6], 1. The Ratio was determined as 2 in [3] and 2.77 in [5].

For `Brc1cccc(-c2noc(CC3CN4CCC3CC4)n2)c1` (stereo unspecified), the fold change (FC) in test [2] worked out at 0.92; in [4], 0.274; in test [6] it was 0.5. Moreover, the Ratio is 2 in [3] and 3.36 in [5].

One may read the pEC50 as the negative decadic logarithm of the EC50, by convention in mol/L. High values mean a low EC50, low ones a high EC50. Turning to `c1csc(-c2noc(CC3CN4CCC3CC4)n2)c1` (stereo unspecified), the fold change (FC) is 13.4 in test [1], 2.06 in test [2], 0.508 in test [4] and 5 in [6]. Besides, the Ratio came to 10 in [3] and 4.06 in [5]. The pEC50 in [8] was over 4.52.

With `C[N+]12CCC(CC1)C(Cc1nc(-c3cccnc3)no1)C2` (stereo unspecified), the fold change (FC) in test [2] was 0.023; in test [4], 0.048; in test [6], 3.9. The Ratio in [3] was determined as 81; in test [5] it was 0.48.

In the case of `COc1cccc(-c2noc(CC3C[N+]4(C)CCC3CC4)n2)c1` (stereo unspecified), the fold change (FC) was determined as 0.119 in test [2], 0.129 in [4] and 1.8 in [6]. For the same molecule, the Ratio in [3] turned out to be 14; in test [5] it was 0.92.

Take `C[N+]12CCC(CC1)C(Cc1nc(-c3cccs3)no1)C2` (stereo unspecified): the figures for the fold change (FC) in test [2], in [4] and in [6] were 0.103, 0.127 and 0.2, respectively. Besides, the Ratio in test [3] came to 2; in test [5], 0.81.

Consider `C[N+]12CCC(CC1)C(Cc1nc(-c3cccc(Br)c3)no1)C2` (stereo unspecified), for which the figures for the fold change (FC) in test [2], in test [4] and in test [6] were 0.44, 0.177 and 0.3, respectively. Also, the results for the Ratio in test [3] and in test [5] were 2 and 2.49, respectively.

For `Cc1cccc(-c2noc(CC3CN4CCC3CC4)n2)c1` (stereo unspecified), the figures for the fold change (FC) in test [2], in test [4] and in [6] were 2.11, 0.434 and 77.3, respectively. Besides, the figures for the Ratio in test [3] and in test [5] were 178 and 4.85, respectively.

As for `COc1ccc(-c2noc(CC3CN4CCC3CC4)n2)cc1` (stereo unspecified), the fold change (FC) in test [1] was 4.4; in [2], 1.98; in [4] it was 0.401; in [6] it was 1.6. Also, the Ratio is 4 in test [3] and 4.93 in [5]. The molecule further gave a pEC50 in test [8] of over 4.52.

For the molecule `Ic1cccc(-c2noc(CC3CN4CCC3CC4)n2)c1` (stereo unspecified), the fold change (FC) in test [2] is 1.21; in test [4], 0.245; in [6] it was 0.5. Moreover, the Ratio in test [3] was determined as 2; in test [5] it was 4.94.

On to `C[N+]12CCC(CC1)C(Cc1nc(-c3ccccc3)no1)C2` (stereo unspecified), for which the figures for the fold change (FC) in [2], in test [4] and in test [6] were 0.069, 0.112 and 2.4, respectively. For the same molecule, the Ratio amounted to 21 in test [3] and 0.62 in [5].

Regarding `FC(F)(F)c1cccc(-c2noc(CC3CN4CCC3CC4)n2)c1` (stereo unspecified), the fold change (FC) is 0.144 in test [2], 0.055 in test [4] and 0.1 in [6]. In addition, the Ratio is 2 in [3] and 2.62 in [5].

For `C[N+]12CCC(CC1)C(Cc1nc(-c3cccc(Cl)c3)no1)C2` (stereo unspecified), the fold change (FC) in test [2] turned out to be 0.293; in test [4] it was 0.151; in [6], 0.7. The Ratio in test [3] came out at 5; in test [5] it was 1.94.

Turning to `Cc1noc(CC2C[N+]3(C)CCC2CC3)n1` (stereo unspecified), the fold change (FC) came to 0.003 in test [2], 0.001 in test [4] and 0.1 in test [6]. Besides, the Ratio in test [3] came out at 100; in [5] it was 3.

With `Fc1cccc(-c2noc(CC3CN4CCC3CC4)n2)c1` (stereo unspecified), the results for the fold change (FC) in test [2], in test [4] and in test [6] were 2.05, 0.458 and 0.9, respectively. The Ratio is 2 in [3] and 4.47 in [5].

Consider `C[N+]12CCC(CC1)C(Cc1nc(-c3cccc(I)c3)no1)C2` (stereo unspecified), for which the results for the fold change (FC) in [2], in test [4] and in [6] were 0.866, 0.239 and 0.3, respectively. The Ratio in [3] came out at 1; in [5], 3.62.

Consider `c1ccc(-c2noc(CC3CN4CCC3CC4)n2)cc1` (stereo unspecified), for which the fold change (FC) in test [1] was determined as 17.4; in test [2] it was 1.3; in [4], 0.602; in test [6], 1.7. Moreover, the results for the Ratio in test [3] and in [5] were 3 and 2.16, respectively. The molecule also showed a pEC50 in test [8] of over 4.52.

Take `c1cc(-c2noc(CC3CN4CCC3CC4)n2)ccn1` (stereo unspecified): the fold change (FC) stood at 0.553 in test [2], 0.703 in [4] and 25.5 in test [6]. Moreover, the Ratio in [3] was 36; in test [5], 0.79.

As to `Clc1cccc(-c2noc(CC3CN4CCC3CC4)n2)c1` (stereo unspecified), the figures for the fold change (FC) in [2], in test [4] and in test [6] were 1.2, 0.32 and 0.6, respectively. Further, the Ratio in test [3] was determined as 2; in test [5] it was 3.76.

As for `C[N+]12CCC(CC1)C(Cc1nc(-c3ccco3)no1)C2` (stereo unspecified), the fold change (FC) in test [2] was determined as 0.01; in [4], 0.014; in test [6] it was 27.9. For the same molecule, the Ratio in [3] was found to be 1990; in test [5], 0.71.

With `Cc1cccc(-c2noc(CC3C[N+]4(C)CCC3CC4)n2)c1` (stereo unspecified), the fold change (FC) in [2] was found to be 0.079; in test [4], 0.077; in [9] it was 10.9; in [6], 1.2. The results for the Ratio in test [3] and in [5] were 16 and 1.03, respectively. Further, the outcome in test [7] was inactive.

With `COc1ccc(-c2noc(CC3C[N+]4(C)CCC3CC4)n2)cc1` (stereo unspecified), the fold change (FC) in test [2] came to 0.051; in [4], 0.075; in [6], 2.2. The Ratio in test [3] was found to be 29; in test [5], 0.68. The outcome in [9] was Active.

For `C[N+]12CCC(CC1)C(Cc1nc(-c3ccncc3)no1)C2` (stereo unspecified), the fold change (FC) was 0.034 in [2], 0.047 in test [4] and 2.6 in test [6]. In addition, the values for the Ratio in [3] and in test [5] were 55 and 0.72, respectively.
